# According to ChEMBL document CHEMBL1136510, “Nociceptin/Orphanin FQ(1-13)NH2 analogues modified in the Phe1-Gly2 peptide bond” (Bioorg Med Chem Lett, 2003):
# Active and inactive are the calls of the source. The rule behind the calls is not given here.
# Assays:
# Mus musculus [1] = species on record: Mus musculus; assay: (§1) Agonistic activity determined by its ability to inhibit the electrically evoked contraction of the mouse vas deferens (mVD); assay type: functional, organism-based
# Summary of the method: (§2)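 Isolated mouse vas deferens, electrically stimulated; inhibition of evoked twitch contraction. Cumulative concentration-response curves up to 10 µM (highest concentration tested); potency expressed as pEC50.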
# Mus musculus [2] = species on record: Mus musculus; assay: as §1; assay type: functional; summary of the method: as §2
# Mus musculus [3] = species on record: Mus musculus; assay: Agonistic activity determined by its ability to inhibit the electrically evoked contraction of the mouse vas deferens (mVD); Inactive up to 10 uM; assay type: functional; summary of the method: as §2
EC50 (Mus musculus [1]),Log EC50 (Mus musculus [3]),SMILES,Emax (Mus musculus [2])
14.1 nM,–,C[C@H](NC(=O)CNC(=O)[C@@H](NC(=O)[C@H](Cc1ccccc1)NC(=O)CNC(=O)CNC(=O)[C@@H](N)Cc1ccccc1)[C@@H](C)O)C(=O)N[C@@H](CCCNC(=N)N)C(=O)N[C@@H](CCCCN)C(=O)N[C@@H](CO)C(=O)N[C@@H](C)C(=O)N[C@@H](CCCNC(=N)N)C(=O)N[C@@H](CCCCN)C(N)=O,90%
–,inactive,C[C@H](NC(=O)CNC(=O)[C@@H](NC(=O)[C@H](Cc1ccccc1)NC(=O)CNC(=O)CNC[C@@H](N)Cc1ccccc1)[C@H](C)O)C(=O)N[C@@H](CCCN=C(N)N)C(=O)N[C@@H](CCCCN)C(=O)N[C@@H](CO)C(=O)N[C@@H](C)C(=O)N[C@@H](CCCN=C(N)N)C(=O)N[C@@H](CCCCN)C(N)=O,–
